From ChEMBL document CHEMBL4118098, “Discovery of DS28120313 as a potent orally active hepcidin production inhibitor: Design and optimization of novel 4,6-disubstituted indazole derivatives” (Bioorg Med Chem Lett, 2017)

Experiments:
[1] = molecular target: Ribosomal protein S6 kinase alpha-2 (Homo sapiens) (UniProt Q15349); assay: Inhibition of RSK3 (unknown origin) at 0.164 uM relative to control
[2] = molecular target: Calcium/calmodulin-dependent protein kinase type II subunit alpha (Homo sapiens) (UniProt Q9UQM7); assay: Inhibition of CaMK2a (unknown origin) at 0.164 uM relative to control
[3] = test system: Mast/stem cell growth factor receptor Kit (Homo sapiens), P10721 [T670I]; assay: Inhibition of KIT T670I mutant (unknown origin) at 0.164 uM relative to control
[4] = AUC in C57BL/6J mouse at 30 mg/kg, po by LC-MS/MS analysis; assay type: ADME, organism-based; conditions: in vivo
Outline: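 C57BL/6J mice received a single oral dose of 30 mg/kg as a suspension in 0.5% methylcellulose. Plasma Cmax and AUC are reported as the average of two animals.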

[5] = molecular target: T1, Testis-specific serine/threonine-protein kinase 2 (Homo sapiens) (UniProt Q96PF2); assay: Inhibition of TSSK2 (unknown origin) at 0.164 uM relative to control
T1 sequence (whole entry): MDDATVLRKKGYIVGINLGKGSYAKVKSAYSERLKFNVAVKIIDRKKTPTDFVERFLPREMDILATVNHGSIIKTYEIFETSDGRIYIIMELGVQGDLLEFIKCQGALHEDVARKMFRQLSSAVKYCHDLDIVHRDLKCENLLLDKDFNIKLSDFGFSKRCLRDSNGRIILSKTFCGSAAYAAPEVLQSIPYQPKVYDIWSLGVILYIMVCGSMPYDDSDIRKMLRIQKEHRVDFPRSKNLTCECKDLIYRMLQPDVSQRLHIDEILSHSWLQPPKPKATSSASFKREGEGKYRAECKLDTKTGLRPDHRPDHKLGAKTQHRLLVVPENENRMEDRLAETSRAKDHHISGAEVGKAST

[6] = molecular target: High affinity nerve growth factor receptor (Homo sapiens) (UniProt P04629); assay: Inhibition of TRKA (unknown origin) at 0.164 uM relative to control
[7] = molecular target: Calcium/calmodulin-dependent protein kinase type II subunit beta (Homo sapiens) (UniProt Q13554); assay: Inhibition of CaMK2-beta (unknown origin) at 0.45 uM relative to control
[8] = molecular target: Calcium/calmodulin-dependent protein kinase type IV (Homo sapiens) (UniProt Q16566); assay: Inhibition of CAMK4 (unknown origin) at 0.45 uM relative to control
[9] = molecular target: Proto-oncogene tyrosine-protein kinase Src (Homo sapiens) (UniProt P12931); assay: Inhibition of SRC (unknown origin) at 0.19 uM relative to control
[10] = molecular target: Serine/threonine-protein kinase 3 (Homo sapiens) (UniProt Q13188); assay: Inhibition of MST2 (unknown origin) at 0.19 uM relative to control
[11] = molecular target: Ephrin type-A receptor 2 (Homo sapiens) (UniProt P29317); assay: Inhibition of EPHA2 (unknown origin) at 0.19 uM relative to control
[12] = molecular target: Protein kinase C beta type (Homo sapiens) (UniProt P05771); assay: Inhibition of PKC-beta1 (unknown origin) at 0.19 uM relative to control
[13] = molecular target: T2, Tyrosine-protein kinase TXK (Homo sapiens) (UniProt P42681); assay: Inhibition of TXK (unknown origin) at 0.19 uM relative to control
T2 sequence (whole entry): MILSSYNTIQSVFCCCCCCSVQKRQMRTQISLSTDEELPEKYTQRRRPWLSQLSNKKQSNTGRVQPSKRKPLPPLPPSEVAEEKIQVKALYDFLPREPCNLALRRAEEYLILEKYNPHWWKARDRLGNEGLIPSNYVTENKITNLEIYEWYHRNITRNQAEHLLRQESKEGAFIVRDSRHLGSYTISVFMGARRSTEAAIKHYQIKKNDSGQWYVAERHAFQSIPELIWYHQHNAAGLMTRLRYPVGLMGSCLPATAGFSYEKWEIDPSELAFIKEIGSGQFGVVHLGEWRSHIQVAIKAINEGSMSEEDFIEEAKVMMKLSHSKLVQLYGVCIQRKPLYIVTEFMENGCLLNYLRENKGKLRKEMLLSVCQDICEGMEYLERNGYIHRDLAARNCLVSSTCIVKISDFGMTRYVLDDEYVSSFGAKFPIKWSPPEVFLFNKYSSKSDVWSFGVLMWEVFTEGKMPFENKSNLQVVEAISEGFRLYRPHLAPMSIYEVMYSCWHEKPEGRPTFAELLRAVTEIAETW

[14] = molecular target: Platelet-derived growth factor receptor alpha (Homo sapiens) (UniProt P16234); assay: Inhibition of PDGFR alpha (unknown origin) at 0.19 uM relative to control
[15] = molecular target: Serine/threonine-protein kinase MARK2 (Homo sapiens) (UniProt Q7KZI7); assay: Inhibition of MARK2 (unknown origin) at 0.19 uM relative to control
[16] = molecular target: Tyrosine-protein kinase receptor UFO (Homo sapiens) (UniProt P30530); assay: Inhibition of AXL (unknown origin) at 0.19 uM relative to control
[17] = molecular target: Serine/threonine-protein kinase BRSK1 (Homo sapiens) (UniProt Q8TDC3); assay: Inhibition of BRSK1 (unknown origin) at 0.19 uM relative to control
[18] = molecular target: NUAK family SNF1-like kinase 1 (Homo sapiens) (UniProt O60285); assay: Inhibition of NuaK1 (unknown origin) at 0.19 uM relative to control
[19] = molecular target: T3, cGMP-dependent protein kinase 1 (Homo sapiens) (UniProt Q13976); assay: Inhibition of PKG1-beta (unknown origin) at 0.19 uM relative to control
T3 sequence (whole entry): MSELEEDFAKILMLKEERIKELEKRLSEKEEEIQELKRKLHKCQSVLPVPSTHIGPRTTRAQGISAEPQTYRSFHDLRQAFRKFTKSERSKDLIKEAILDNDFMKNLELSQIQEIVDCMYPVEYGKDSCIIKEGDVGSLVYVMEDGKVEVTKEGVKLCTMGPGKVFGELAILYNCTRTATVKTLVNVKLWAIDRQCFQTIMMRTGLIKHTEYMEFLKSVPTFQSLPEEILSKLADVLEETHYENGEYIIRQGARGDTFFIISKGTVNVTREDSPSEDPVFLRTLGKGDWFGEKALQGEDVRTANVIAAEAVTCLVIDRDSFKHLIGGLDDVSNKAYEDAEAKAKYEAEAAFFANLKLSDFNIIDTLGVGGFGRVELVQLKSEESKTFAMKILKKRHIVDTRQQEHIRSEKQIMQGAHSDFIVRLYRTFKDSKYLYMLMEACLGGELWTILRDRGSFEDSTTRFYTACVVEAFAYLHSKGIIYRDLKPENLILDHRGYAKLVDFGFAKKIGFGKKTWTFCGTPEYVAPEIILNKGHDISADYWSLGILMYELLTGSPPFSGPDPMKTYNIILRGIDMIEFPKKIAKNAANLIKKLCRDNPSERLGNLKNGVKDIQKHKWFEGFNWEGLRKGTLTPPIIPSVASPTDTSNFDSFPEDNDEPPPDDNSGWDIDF

In the case of COC(=O)Nc1cc(-c2c(C3CC3)n[nH]c2C)cc2[nH]ncc12, the inhibition [1] is reported as 4.7%, the inhibition [2] is reported as -0.3% and the inhibition [3] is reported as 1%. For the same molecule, the AUC [4] was 14700 ng·h/mL, the inhibition [5] was -5.7% and the inhibition [6] was 1.3%.
In the case of Cc1n[nH]c(C)c1-c1ccc2c(NC(=O)c3ccc(N4CCN(C)CC4)cc3)n[nH]c2c1, the inhibition [7] is reported as -0.3% and the inhibition [8] is reported as 0%.
Work on Cc1[nH]nc(C2CC2)c1-c1ccc2c(-c3ccc(N4CCN(C)CC4)nc3)n[nH]c2c1 yielded an inhibition [9] of 15.7%, an inhibition [10] of 4.7% and an inhibition [11] of -0.3%. It also gave an inhibition [12] of 3%, an inhibition [13] of -8.3% and an inhibition [14] of 36%. The inhibition [15] was -5.3%, the inhibition [16] was -2.3% and the inhibition [17] was 1.7%. For the same molecule, the inhibition [18] was 2.3% and the inhibition [19] was -3.3%.
